Laboratory results taken from ChEMBL document CHEMBL3414553, “Novel imidazo[2,1-b]-1,3,4-thiadiazoles as promising antifungal agents against clinical isolate of Cryptococcus neoformans” (2015).
≈ marks a conversion by molar mass, not a printed value.

Columns and labels:
Type in all cases: functional
[1] = tested on: Candida albicans; assay: Antifungal activity against Candida albicans ATCC 90028 after 24 hrs by two-fold broth microdilution method; conditions: ATCC 90028, 24 h
Summary of the method: (§1)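 Strains subcultured one day before testing; colonies suspended in sterile water and adjusted to 0.5 McFarland (1.5 × 10^8 cfu/ml). Two-fold dilutions in MHB (medium pH 7.4 ± 0.1), final 200 to 0.39 µg/ml. Incubated 37 ± 1 °C for 24 h, then resazurin (0.4 mg/ml) added for a further 5 h. MIC read by colour: blue = no growth, pink = growth.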

[2] = tested on: Candida albicans; assay: Antifungal activity against Candida albicans clinical isolate after 24 hrs by two-fold broth microdilution method; summary of the method: as §1
[3] = tested on: Cryptococcus neoformans; assay: Antifungal activity against […] ATCC 66031 after 24 hrs by two-fold broth microdilution method; conditions: ATCC 66031, 24 h; summary of the method: as §1
[4] = tested on: Cryptococcus neoformans; assay: Antifungal activity against […] clinical isolate after 24 hrs by two-fold broth microdilution method; summary of the method: as §1
[5] = tested on: Aspergillus niger; assay: Antifungal activity against Aspergillus niger ATCC 16404 after 24 hrs by two-fold broth microdilution method; conditions: ATCC 16404, 24 h; summary of the method: as §1
[6] = tested on: Staphylococcus aureus; assay: Antibacterial activity against Staphylococcus aureus ATCC 25923 after 24 hrs by two-fold broth microdilution method; conditions: ATCC 25923, 24 h; summary of the method: as §1
[7] = tested on: Bacillus subtilis; assay: Antibacterial activity against Bacillus subtilis ATCC 6051 after 24 hrs by two-fold broth microdilution method; conditions: ATCC 6051, 24 h; summary of the method: as §1
[8] = tested on: Escherichia coli; assay: Antibacterial activity against Escherichia coli ATCC 35218 after 24 hrs by two-fold broth microdilution method; conditions: ATCC 35218, 24 h; summary of the method: as §1
[9] = tested on: Pseudomonas aeruginosa; assay: Antibacterial activity against Pseudomonas aeruginosa ATCC 27853 after 24 hrs by two-fold broth microdilution method; conditions: ATCC 27853, 24 h; summary of the method: as §1
[10] = tested on: Mycobacterium tuberculosis; assay: Antimicrobial activity against Mycobacterium tuberculosis H37Rv
Summary of the method: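 M. tuberculosis H37Rv grown 5 d in 7H9-Tw-OADC with 10-point two-fold serial dilutions from DMSO (final DMSO 2%). Top concentration 200 µM, or 50-fold below the stock for poorly soluble compounds. Controls: medium/DMSO background, 100 µM rifampicin for zero growth, DMSO for maximum growth, plus a rifampicin dose-response. Growth read by OD590 and fluorescence (Ex 560/Em 590).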

| SMILES | MIC [1] | MIC [2] | MIC [3] | MIC [4] | MIC [5] | MIC [6] | MIC [7] | MIC [8] | MIC [9] | MIC [10] |
| --- | --- | --- | --- | --- | --- | --- | --- | --- | --- | --- |
| O=C(/C=C/c1c(-c2ccc(Br)cc2)nc2sc(-c3ccc(Cl)cc3)nn12)c1ccccc1 | > 200 µg/mL | > 200 µg/mL | 6.25 µg/mL (≈ 12 µM) | 12.5 µg/mL (≈ 24 µM) | > 200 µg/mL | > 200 µg/mL | > 200 µg/mL | > 200 µg/mL | > 200 µg/mL | – |
| Brc1ccc(-c2nc3sc(-c4ccc(I)cc4)nn3c2/C=N/C2CCCCC2)cc1 | 25 µg/mL (≈ 42.3 µM) | 50 µg/mL (≈ 84.6 µM) | 100 µg/mL (≈ 169 µM) | > 200 µg/mL | 100 µg/mL (≈ 169 µM) | 200 µg/mL (≈ 338 µM) | 200 µg/mL (≈ 338 µM) | 200 µg/mL (≈ 338 µM) | 50 µg/mL (≈ 84.6 µM) | – |
| COc1ccc(-c2nn3c(/C=C/C(=O)c4cccs4)c(-c4ccc(Br)cc4)nc3s2)cc1 | 100 µg/mL (≈ 191 µM) | > 200 µg/mL | 25 µg/mL (≈ 47.9 µM) | 200 µg/mL (≈ 383 µM) | > 200 µg/mL | > 200 µg/mL | > 200 µg/mL | > 200 µg/mL | > 200 µg/mL | – |
| COc1ccc(-c2nn3c(/C=C/C(=O)c4ccc(C)cc4)c(-c4ccc(Br)cc4)nc3s2)cc1 | 200 µg/mL (≈ 377 µM) | > 200 µg/mL | 1.56 µg/mL (≈ 2.94 µM) | 3.12 µg/mL (≈ 5.89 µM) | > 200 µg/mL | > 200 µg/mL | > 200 µg/mL | 200 µg/mL (≈ 377 µM) | > 200 µg/mL | – |
| COc1ccc(-c2nn3c(/C=C/C(=O)c4ccccc4)c(-c4ccc(Br)cc4)nc3s2)cc1 | 50 µg/mL (≈ 96.8 µM) | > 200 µg/mL | 3.12 µg/mL (≈ 6.05 µM) | 12.5 µg/mL (≈ 24.2 µM) | > 200 µg/mL | > 200 µg/mL | > 200 µg/mL | 200 µg/mL (≈ 387 µM) | > 200 µg/mL | – |
| Clc1ccccc1-c1nn2c(/C=N/C3CC3)c(-c3ccc(Br)cc3)nc2s1 | 25 µg/mL (≈ 54.6 µM) | 50 µg/mL (≈ 109 µM) | 100 µg/mL (≈ 218 µM) | > 200 µg/mL | 100 µg/mL (≈ 218 µM) | 200 µg/mL (≈ 437 µM) | 200 µg/mL (≈ 437 µM) | 200 µg/mL (≈ 437 µM) | 50 µg/mL (≈ 109 µM) | – |
| O=C(/C=C/c1c(-c2ccc(Br)cc2)nc2sc(-c3ccc(Cl)cc3)nn12)c1cccs1 | 25 µg/mL (≈ 47.5 µM) | > 200 µg/mL | 12.5 µg/mL (≈ 23.7 µM) | 12.5 µg/mL (≈ 23.7 µM) | > 200 µg/mL | > 200 µg/mL | > 200 µg/mL | > 200 µg/mL | > 200 µg/mL | – |
| O=C(/C=C/c1c(-c2ccc(Br)cc2)nc2sc(-c3ccccc3Br)nn12)c1ccccc1 | 200 µg/mL (≈ 354 µM) | > 200 µg/mL | 1.56 µg/mL (≈ 2.76 µM) | 6.25 µg/mL (≈ 11.1 µM) | > 200 µg/mL | 200 µg/mL (≈ 354 µM) | > 200 µg/mL | > 200 µg/mL | > 200 µg/mL | – |
| Brc1ccc(-c2nc3sc(-c4ccc(I)cc4)nn3c2/C=N/C2CC2)cc1 | 25 µg/mL (≈ 45.5 µM) | 50 µg/mL (≈ 91 µM) | 100 µg/mL (≈ 182 µM) | > 200 µg/mL | 100 µg/mL (≈ 182 µM) | 200 µg/mL (≈ 364 µM) | 200 µg/mL (≈ 364 µM) | 200 µg/mL (≈ 364 µM) | 50 µg/mL (≈ 91 µM) | – |
| O=C(/C=C/c1c(-c2ccc(Br)cc2)nc2sc(-c3ccccc3Cl)nn12)c1ccccc1 | > 200 µg/mL | > 200 µg/mL | 12.5 µg/mL (≈ 24 µM) | 12.5 µg/mL (≈ 24 µM) | > 200 µg/mL | > 200 µg/mL | > 200 µg/mL | 100 µg/mL (≈ 192 µM) | > 200 µg/mL | – |
| CC1(C)S[C@@H]2[C@H](NC(=O)[C@H](N)c3ccc(O)cc3)C(=O)N2[C@H]1C(=O)O [AMOXICILLIN] | – | – | – | – | – | < 0.39 µg/mL | < 0.39 µg/mL | < 0.39 µg/mL | < 0.39 µg/mL | – |
| Cc1ccc(C(=O)/C=C/c2c(-c3ccc(Br)cc3)nc3sc(-c4ccc(Cl)cc4)nn23)cc1 | 50 µg/mL (≈ 93.5 µM) | > 200 µg/mL | 3.12 µg/mL (≈ 5.84 µM) | 6.25 µg/mL (≈ 11.7 µM) | > 200 µg/mL | > 200 µg/mL | > 200 µg/mL | > 200 µg/mL | > 200 µg/mL | – |
| Cc1ccc(C(=O)/C=C/c2c(-c3ccc(Br)cc3)nc3sc(-c4ccccc4)nn23)cc1 | 25 µg/mL (≈ 50 µM) | > 200 µg/mL | 25 µg/mL (≈ 50 µM) | 100 µg/mL (≈ 200 µM) | > 200 µg/mL | > 200 µg/mL | > 200 µg/mL | > 200 µg/mL | > 200 µg/mL | – |
| O=C(NN=C1CCCCC1)c1ccncc1 | – | – | – | – | – | – | – | – | – | 30 µg/mL (≈ 138 µM) |
| Clc1ccc(-c2nn3c(/C=N/C4CC4)c(-c4ccc(Br)cc4)nc3s2)cc1 | 25 µg/mL (≈ 54.6 µM) | 50 µg/mL (≈ 109 µM) | 100 µg/mL (≈ 218 µM) | 200 µg/mL (≈ 437 µM) | 100 µg/mL (≈ 218 µM) | 200 µg/mL (≈ 437 µM) | 200 µg/mL (≈ 437 µM) | 200 µg/mL (≈ 437 µM) | 50 µg/mL (≈ 109 µM) | – |
